Reference: ChEMBL document CHEMBL4513216, “Probing the Open Global Health Chemical Diversity Library for Multistage-Active Starting Points for Next-Generation Antimalarials” (ACS Infect Dis, 2020)

Experiment: Toxicity liver stage against HepG2, at 10uM
Assay type: cell-based
Design: test concentration 10 uM, cell line HepG2-A16-CD81EGFP
Settings: human, HepG2-A16-CD81EGFP cells; read-out: INHIBITION
Outline: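 Uninfected HepG2-A16-CD81EGFP cells, 3 × 10^3 per well, 1536-well, plated on prespotted compound at 10 μM final, parasite-free screening media added to match infected plates; puromycin 10 μM positive, DMSO 0.5% negative; run in parallel with 48 h PbLuc assay at 37 °C, 5% CO2; viability by CellTiter-Glo luminescence, normalized to controls.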

Compound | cytotoxicity at 10 µM
CNC(=O)[C@@]12CCC3(CCNCC3)[C@@H]1CN(S(C)(=O)=O)C2 | -2.86%
COCCC1(CNC(=O)Nc2ccnc(C)c2)CCCC1 | 2.12%
O=C(c1ncn2c1CNS(=O)(=O)c1ccccc1-2)N1CCCCC1 | 9.52%
CCC1CN(C(=O)c2ncccc2O)CCC(=O)N1Cc1ccccc1 (stereo unspecified) | 3.2%
CCCN1CCc2[nH]cnc2C12CCN(C(=O)CCn1cccn1)CC2 | 7.36%
CCOC(=O)NCC(=O)Nc1nc2ccccc2n1C(C)(C)C | -4.62%
O=C(c1cnccn1)N1CCN(Cc2ccncc2)c2ncccc2C1 | -2.72%
Cc1c(C(=O)N2CCC(O)(CN(C)C)C2)c2cc(O)ccc2n1C (stereo unspecified) | -120%
Cc1cc(C(=O)N2CC[C@@H]3CN(CCC(C)C)S(=O)(=O)[C@@H]3CC2)no1 | 1.58%
COCC1CN(Cc2cc(C)on2)Cc2cnn(C)c21 (stereo unspecified) | 6.22%
COCCN1CC(C(=O)N(C)Cc2cc(-c3cccnc3)no2)CC1=O (stereo unspecified) | -1.99%
CC(C)N1CCOCC2(CN(Cc3cccs3)CCO2)C1 (stereo unspecified) | 3.71%
Cc1c(C(C)NC(=O)Nc2ccc(F)c(F)c2)cnn1C (stereo unspecified) | -46.8%
Cc1nc(CN(C)C(=O)c2cc(C)sc2NC(=O)C(C)(C)C)no1 | 3.81%
Cc1nc(C)n(CC2CN(Cc3cscn3)CCO2)n1 (stereo unspecified) | -4.22%
COc1ccccc1C1CC(=O)Nc2c1c(=O)[nH]n2C1CCCC1 (stereo unspecified) | -3.85%
Cc1ccc2c(c1)N(C(=O)c1c[nH]c(C)cc1=O)CC(C)O2 (stereo unspecified) | 23.6%
CC(NCCN1CCC(N(C)C)CC1)c1ccc(F)cc1N(C)C (stereo unspecified) | -13%
CCS(=O)(=O)NC(C(=O)NC)c1ccc(F)c(F)c1 (stereo unspecified) | -9.06%
CCC(O)CN1CCN(C(=O)c2cnn(-c3ccccc3F)c2)CC1 (stereo unspecified) | -3.69%
OCC1(O)CCCN(Cc2nnc(-c3ccccc3)o2)CC1 (stereo unspecified) | -3.69%
Cc1nc(-c2cn(CCN)nn2)n(-c2ccc(C(F)(F)F)cc2)n1 | -1.77%
CS(=O)(=O)NC1CCN(Cc2coc(-c3ccccc3)n2)CC1 | -43.3%

Compound | cytotoxicity at 10 µM
CC(CNC(=O)c1ccon1)Oc1cccc(Br)c1 (stereo unspecified) | -1.52%
Cc1csc([C@H]2C[C@@H]3CCN(Cc4cnn(C)c4)C[C@H]3O2)n1 | -3.9%
O=C1O[C@@H]2CN(c3ccccn3)C[C@@H]2N1CCCc1ccc(F)cc1 | -2.88%
O=C(NCC1Cn2nnc(-c3cccc(F)c3)c2CO1)c1ccc[nH]1 (stereo unspecified) | 1.46%
O=C(CC(F)(F)F)N1CCc2onc(Cn3cccn3)c2C1 | 0.635%
Fc1ccc(Cc2cnc(C3CCCN3)cn2)cc1 (stereo unspecified) | -9.77%
O=S(=O)(NC1CCC2(CC1)OCCO2)c1ccccc1Br | -9.01%
O=C(CCc1cc2n(n1)CCCN(C(=O)c1ccncc1)C2)NC1CC1 | 12.2%
Cc1cnc(CNC(=O)NC2CCCN(c3ccccc3F)C2)s1 (stereo unspecified) | 16.4%
COc1ccccc1C(C(=O)O)N1CCCN(C2CCCC2)CC1 (stereo unspecified) | -9.12%
CC(=O)NC(C)(C)c1noc(C2(C#N)CCCCC2)n1 | 7.57%
Cc1ccccc1CS(=O)(=O)CC(=O)N(C)Cc1cccc(F)c1 | 4.8%
CS(=O)(=O)N[C@@H]1CN(Cc2ccccc2)C[C@@H]2CCCO[C@@H]21 | 2.58%
Cc1cc(C[C@@H]2CCC[C@H]2NCc2ccccc2F)on1 | -6.19%
CN(Cc1ccccc1)CC(C)(C)NC(=O)c1ccon1 | 13%
Cc1ccc(NC2CCN(C(=O)c3cscn3)CC2)nn1 | -8.73%
Cc1nc(CN2CC[C@@H]3O[C@@H](C(=O)N4CCOCC4)C[C@@H]32)cs1 | 2.08%
Cc1ccc(OCC(=O)NCc2sccc2C)nc1 | -0.509%
Cc1cnn(C2CCCN(C(=O)CCCOc3cccc(F)c3)C2)c1 (stereo unspecified) | 6.71%
CC(C)c1nn(C)c(N(C)C)c1CNCCC(=O)N(C)C | -6.02%
O=C(Nc1cccnc1N1CCCC1)C1CCS(=O)(=O)C1 (stereo unspecified) | -13.1%
Cc1csc(C(C)(C)NCC(=O)N2CCCC(C(N)=O)C2)n1 (stereo unspecified) | 5.73%
CCOc1cc(CNCc2ncc[nH]2)c(Cl)cc1OC(C)C | 5.45%

Compound | cytotoxicity at 10 µM
CC(Nc1cnn(C)c(=O)c1Cl)c1ccc(F)cc1 (stereo unspecified) | 20.7%
COc1ccc(-c2csc(N)c2C#N)cc1OC | -2.46%
O=c1[nH]c(-c2ccc(F)cc2)nc2c1CCNC2 | -2.47%
CC1=N[C@@]2(CC[C@@H]3CN(CC4CC4)C[C@@H]32)C(=O)N1CC(C)C | -84%
CN(C)S(=O)(=O)N1CCN(Cc2ccnc(N3CCCC3)n2)CC1 | -4.42%
CN(C)C(=O)CO[C@@H]1CC[C@H]2[C@H]1OCCN2c1ncccn1 | -6.96%
CN1CCN(C2CCN(CCCOc3ccc(F)cc3)CC2)C1=O | 0.28%
Cc1cc(-c2cnc(NC3CCCC3)nc2-c2ccoc2)on1 | -20.9%
COc1ccc(-c2noc(Cn3cc4c(n3)CCC4)n2)c(OC)c1OC | 4.7%
Cc1cnn(C2CN(Cc3nnc(-c4ccccc4Cl)o3)C2)c1 | -2.76%
Cc1cnn(CCNCc2nnc(Cc3ccccc3)o2)c1 | -8.63%
O=S(=O)(NCc1cn2ccccc2n1)N1CCOCC1 | 2.69%
CC(Cn1ccnc1)NC(=O)NCc1cccnc1OC1CCCC1 (stereo unspecified) | -13.3%
Cn1nc(C2CCCN(Cc3ccsc3)C2)c2nccnc21 (stereo unspecified) | -2.58%
COc1ccc(Oc2cccc(C#N)n2)cc1CN1CCCC1 | -1.86%
NC(=O)c1cc(C2CCCN(CCc3ccccn3)C2)n[nH]1 (stereo unspecified) | -8.44%
CC(C)N(C)Cc1nnn2c1CN(Cc1cccnc1)CCC2 | 11.3%
N#Cc1nccnc1NC1CCN(c2ccccc2OC(F)F)C1 (stereo unspecified) | 12.8%
Cn1cnnc1C1CCCN(C(=O)NCCc2ccccc2F)C1 (stereo unspecified) | -1.88%
N#CC(NC(=O)CCCOc1cccnc1)c1ccc(F)cc1F (stereo unspecified) | 8.23%
CN(CCCOc1ccccc1Cl)C(=O)CN1CCNC1=O | -0.2%
O=C(c1ccncc1F)N1Cc2nc(CN3CCCCC3)oc2C1 | -105%
Cc1cnn(CCC(=O)N2CCN(c3ncccc3Cl)CC2)c1 | 2.41%

Compound | cytotoxicity at 10 µM
CN1Cc2ccccc2CC2(CCN(C(=O)[C@H]3CCCO3)CC2)C1=O | -113%
CSC1(CNC(=O)N(C)Cc2ccc(C)s2)CCOCC1 | -46.5%
Cc1cc(S(=O)(=O)NCC(C)(C)N)c(F)cc1F | 3.8%
CC(C)C[C@H](NCc1cc(O)c2cccc(F)c2n1)C(N)=O | 5.71%
Cc1cccc(CN2CCC3(CC2)CN(c2cccnc2)C(=O)CO3)n1 | -96.1%
CC(C)(C)c1ncc(C(=O)N2CCN(C(=O)c3ccc[nH]3)CC2)c(O)n1 | -6.74%
O=S(=O)(CCNCc1ccc(Cl)cc1)N1CCOCC1 | 4.68%
CS(=O)(=O)N1CCC(NC(=O)COc2ccccc2Cl)CC1 | -1.99%
CC(C)(O)CCc1cccc(C(=O)NCCC2CCOC2)c1 (stereo unspecified) | -1.94%
CC(C)CC(O)C1CCN(C(=O)c2ccc(C(C)C)[nH]c2=O)CC1 (stereo unspecified) | 3.25%
Cn1ccc(NC(=O)Cc2cccc(F)c2)n1 | 1.44%
Cc1nc(CCNC(=O)NCc2ccc(N(C)C)nc2)cs1 | -11.3%
Cn1cnc2c1C(COCC1CC1)CN(C(=O)c1cccs1)C2 (stereo unspecified) | 7.63%
O=C1CC[C@H]2CN(c3ncc(F)cn3)CC[C@H]2N1CCc1ccccc1 | 9.61%
CC(=O)N1Cc2ccccc2OC2(CCN(C(=O)C3CCOC3)CC2)C1 (stereo unspecified) | 0.146%
CC(C)(O)CN1CCN(C(=O)c2cccnc2O)CC1 | -21.7%
CC(C)N1CCC(NC(=O)c2cn(-c3ccc(F)cc3)nn2)C1 (stereo unspecified) | -5.05%
CCc1ocnc1C(=O)N1CCCC1c1noc(C2CC2)n1 (stereo unspecified) | -4.45%
Cc1nccnc1N1Cc2cnn(Cc3ccc(F)cc3)c2C1 | 2.45%
COc1ccc(-n2cc(CCO)cn2)cc1C | -12.4%
CC(C)CN1CCC2(CCCNC2)C1=O (stereo unspecified) | -0.184%
CO[C@H]1CO[C@@]2(CCCN(C(=O)C3CC=CC3)C2)C1 | -98.6%
CSCc1cc(F)ccc1CNC(=O)N1CCCC1 | 5.58%

Compound | cytotoxicity at 10 µM
CN(Cc1cccc2ncccc12)C(=O)CCn1ccc(=O)[nH]c1=O | -134%
CC(C)Sc1ccc(C(C)NC(=O)Cn2cccnc2=O)cc1 (stereo unspecified) | 16.8%
c1ccc(CN2CCc3ncnc(-c4cncnc4)c3CC2)nc1 | -68.3%
CN(C)c1ncc(-c2ccc(C(N)=O)cc2)c(C2CCNC2)n1 (stereo unspecified) | -0.892%
Cc1nc(N2CCCC2)ncc1-c1cc(O)n2ncnc2n1 | 10.6%
Cc1nnc(CN(CCc2ccccc2)C2CCN(C)CC2)s1 | 0.219%
c1ccc(Cc2noc(-c3ccc(NCC4CCCOC4)nc3)n2)cc1 (stereo unspecified) | -1.05%
COCC(=O)Nc1nnc2n(Cc3cccc(OC)c3)[nH]c(C)c1-2 | -11.7%
O=C(c1cc(-c2cn[nH]c2)nc2cc(F)ccc12)N1CCS(=O)(=O)CC1 | 0.141%
c1ncc(Nc2nccc(C3CCCCN3CC3CCCCC3)n2)cn1 (stereo unspecified) | 3.32%
O=C(Cc1ccsc1)N1CCCC(c2n[nH]c3nccnc23)C1 (stereo unspecified) | 1.98%
CCn1cc(Br)c(C(=O)NCc2ccc(F)cc2)n1 | -3.01%
O=C(COc1ccc(Cl)cc1)N1CCN(c2cnccn2)CC1 | -20.4%
O=C(NCc1ccco1)[C@H]1COC[C@H]2CN(Cc3ccoc3)C[C@H]21 | -70.4%
NC(=O)Cn1ccc(NC(=O)C2(c3cccc(Cl)c3)CC2)n1 | 0.217%
NC(=O)c1ccc(CN2CCCC(N3CCCC3)C2)cc1 (stereo unspecified) | -3.63%
CCCc1nnc(NC2CCN(CCO)CC2)o1 | 8.35%
CC(C1CCN(Cc2cnn(C)c2C2CC2)CC1)N1CCCC1 (stereo unspecified) | 6.29%
Cc1cnc(N(C)CCCc2cnn(C)c2)nc1N(C)C | 2.03%
